# Columns and labels:
# human UGT1A1 [1] = target: T1, human UGT1A1 (Homo sapiens, UniProt P22309); assay: Mutual glucuronidation inhibition; assay type: biochemical; conditions: for Vmax: n=3; for Ki: mixed-type inhibition; for type of inhibition of UGT1A1-mediated glucuronidation: best fit by R2 and AIC, Lineweaver-Burk plots; for decrease of apparent Vmax of glucuronidation versus control: substrate glucuronidation in presence of increasing 3,7,4′THF, up to 5 μM
# T1 sequence (P22309 26-533): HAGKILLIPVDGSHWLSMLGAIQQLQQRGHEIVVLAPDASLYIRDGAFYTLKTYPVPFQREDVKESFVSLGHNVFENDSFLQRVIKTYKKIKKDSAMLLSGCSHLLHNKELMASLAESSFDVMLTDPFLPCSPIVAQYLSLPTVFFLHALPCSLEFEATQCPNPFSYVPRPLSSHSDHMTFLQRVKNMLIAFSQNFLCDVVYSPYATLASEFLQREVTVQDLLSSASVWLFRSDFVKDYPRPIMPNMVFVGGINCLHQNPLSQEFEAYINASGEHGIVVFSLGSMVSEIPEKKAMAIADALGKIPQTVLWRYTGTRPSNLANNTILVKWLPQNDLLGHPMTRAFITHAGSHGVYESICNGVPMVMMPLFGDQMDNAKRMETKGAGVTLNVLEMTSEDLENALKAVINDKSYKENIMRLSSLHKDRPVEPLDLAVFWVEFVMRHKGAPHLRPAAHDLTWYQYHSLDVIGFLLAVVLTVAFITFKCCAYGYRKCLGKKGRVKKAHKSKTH
# human UGT1A1 [2] = target: T1, human UGT1A1; assay: Glucuronidation kinetics with expressed human UGT1A1 Supersomes; assay type: in vitro ADME
# In short: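 Recombinant human UGT1A1 Supersomes (26.5~53.0 µg protein/mL final) with MgCl2 0.88 mM, saccharolactone 4.4 mM, alamethicin 0.022 mg/mL and UDPGA 3.5 mM (added last) in 50 mM potassium phosphate, pH 7.4. Test compound at 0–10 µM final. Incubated 37°C for 15~120 min, then stopped with acetonitrile/acetic acid. Glucuronide quantified by UPLC in triplicate. Rates were fitted to Michaelis-Menten, substrate-inhibition or Hill equations with 1/y weighting.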
# [3] = glucuronide formation in presence of 3,7,4′THF 0.313 μM
# [4] = glucuronide formation in presence of 3,7,4′THF 0.625 μM
# [5] = glucuronide formation in presence of 3,7,4′THF 1.25 μM
# [6] = glucuronide formation in presence of 3,7,4′THF 5 μM
# [7] = glucuronide formation, 3,7,4′THF 0 μM (absence of inhibitor)
# [8] = Ki (inhibition of 3,7,4′THF-3-O-G formation), substrate 3,7,4′THF, 3-O-glucuronidation
# [9] = Ki (inhibition of 3,7,4′THF-7-O-G formation), substrate 3,7,4′THF, 7-O-glucuronidation
Compound,Vmax (human UGT1A1 [1]; [3]) [nmol/mg/min],Vmax (human UGT1A1 [1]; [4]) [nmol/mg/min],Vmax (human UGT1A1 [1]; [5]) [nmol/mg/min],Vmax (human UGT1A1 [1]; [6]) [nmol/mg/min],Vmax (human UGT1A1 [1]; [7]) [nmol/mg/min],type of inhibition of UGT1A1-mediated glucuronidation (human UGT1A1 [1]),Ki (human UGT1A1 [1]; [8]) [µM],Ki (human UGT1A1 [1]; [9]) [µM],decrease of apparent Vmax of glucuronidation versus control (human UGT1A1 [1]) [times],further results
"O=C(O)[C@H]1O[C@@H](Oc2ccc(-c3cc(=O)c4ccccc4o3)cc2)[C@H](O)[C@@H](O)[C@@H]1O [4′HF-O-G, 4′HF-O-glucuronide]",0.63 ± 0.02,0.61 ± 0.02,0.58 ± 0.01,0.14 ± 0.01,0.68 ± 0.02,–,–,–,–,–
"O=c1c(O)c(-c2ccc(O)cc2)oc2cc(O)ccc12 [3,7,4′THF, 3,7,4′-trihydroxyflavone]",–,–,–,–,–,mixed-type inhibition,–,–,–,"Ki (human UGT1A1 [1]; Ki (inhibition of glucuronidation of 3HF), substrate 3HF): 0.51 ± 0.15 µM; Ki (human UGT1A1 [1]; Ki (inhibition of glucuronidation of 7HF), substrate 7HF): 1.29 ± 0.33 µM; Ki of substrate inhibition (human UGT1A1 [2]; substrate inhibition pattern of 3,7,4′THF in the absence of three MHFs): approximately 1 μM"
"O=c1cc(-c2ccc(O)cc2)oc2ccccc12 [4′HF, 4′-hydroxyflavone]",–,–,–,–,–,mixed-type inhibitors,3.66 ± 0.77,6.22 ± 1.74,≤ 5.0,–
"O=c1c(O)c(-c2ccccc2)oc2ccccc12 [3HF, 3-Hydroxyflavone]",–,–,–,–,–,mixed-type inhibitors,4.14 ± 1.24,9.04 ± 2.72,≤ 4.6,–
"O=C(O)[C@H]1O[C@@H](Oc2c(-c3ccccc3)oc3ccccc3c2=O)[C@H](O)[C@@H](O)[C@@H]1O [3HF-O-G, 3HF-O-glucuronide]",1.63 ± 0.07,1.67 ± 0.03,2.05 ± 0.13,0.44 ± 0.16,2.00 ± 0.05,–,–,–,–,–
"O=C(O)[C@H]1O[C@@H](Oc2ccc3c(=O)cc(-c4ccccc4)oc3c2)[C@H](O)[C@@H](O)[C@@H]1O [7HF-O-G, 7HF-O-glucuronide]",1.27 ± 0.03,1.16 ± 0.03,0.99 ± 0.07,0.59 ± 0.07,1.40 ± 0.05,–,–,–,–,–
"O=c1cc(-c2ccccc2)oc2cc(O)ccc12 [7HF, 7-hydroxyflavone]",–,–,–,–,–,mixed-type inhibitors,1.77 ± 0.72,4.33 ± 1.6,≤ 2.4,–
"O=C(O)[C@H]1O[C@@H](Oc2ccc(-c3oc4cc(O)ccc4c(=O)c3O)cc2)[C@H](O)[C@@H](O)[C@@H]1O [3,7,4′THF-4′-O-G, 3,7,4′THF-4′-O-glucuronide]",–,–,–,–,–,–,–,–,–,"detection of glucuronide in UGT1A1 reaction mixtures (human UGT1A1 [2]; 3,7,4′THF incubated with human UGT1A1): not detected"

# — article PMC3953455 (Molecular pharmaceutics, 2013)
